Data reported in ChEMBL document CHEMBL4354820, “Optimizing Targeted Inhibitors of P-Glycoprotein Using Computational and Structure-Guided Approaches” (J Med Chem, 2019).
pKd: −log10 of the molar value.

Legend:
[1] = target: T1, ATP-dependent translocase ABCB1 (Homo sapiens, UniProt P08183); assay: Ratio of inhibition of P-gp overexpressed in human DU145-TxR cells assessed as increase in intracellular compound accumulation after 2.5 hrs in presence of tariquidar by LC-MS/MS analysis to Inhibition of P-gp overexpressed in human DU145-TxR cells assessed as decrease in intracellular compound accumulation after 2.5 hrs in absence of tariquidar by LC-MS/MS analysis; type: cell-based
How it was run: (§1)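 P-gp-overexpressing DU145TXR cells exposed to test compounds with or without tariquidar. Intracellular compound measured by LC–MS/MS, with daunorubicin as a transported-substrate control. Ratio is accumulation with tariquidar divided by accumulation without.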

[2] = system: P-glycoprotein 1 Abcb1a (Mus musculus); assay: Inhibition of 2',3'-(2,2,5,5,-tetramethyl-3-pyrroline-l-oxyl-3-carboxylic acid ester)ATP interaction with mouse MDR3 P-gp expressed in Escherichia coli BL21 (DE3) assessed as reduction in ATP binding from 2 to 1 of nucleotide to mol of protein by ESR analysis (reference value: 1.8 +/- 0.1)
[3] = target: T2, P-glycoprotein (ABCB1, MDR1) ATPase (Homo sapiens, UniProt P08183); assay: Inhibition of verampil-stimulated ATPase hydrolysis in recombinant human MDR1 expressed in Pichia pastoris measured after 30 mins in presence of NADH by coupled enzyme assay (reference value: 100 +/- 6 %); design: scale not given: the % may be the effect or the level left; details: recombinant human MDR1 (P-gp) expressed in Pichia pastoris
[4] = target: T1, ATP-dependent translocase ABCB1; assay: Reversal of P-gp mediated multidrug resistance in human DU145-TxR cells overexpressing P-gp assessed as potentiation of paclitaxel-induced cytotoxicity by measuring fold reduction paclitaxel IC50 at 7 uM after 48 hrs by MTT assay relative to paclitaxel alone; type: cell-based
How it was run: (§2)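 DU145TXR cells seeded at 3000 per well, 24 h later treated 48 h with paclitaxel alone or with 3, 5, 7 or 10 μM inhibitor in complete medium (DMSO vehicle). MTT 4 h, formazan dissolved in DMSO, A570 read, background subtracted, viability relative to DMSO. IC50 by four-parameter nonlinear fit; eight replicates, at least two experiments. Fold values compare paclitaxel alone or with parent inhibitor.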

[5] = target: T2, P-glycoprotein (ABCB1, MDR1) ATPase; assay: Basal ATPase hydrolysis in recombinant human MDR1 expressed in Pichia pastoris measured after 30 mins in presence of NADH by coupled enzyme assay (reference value: 100 +/- 5 %); design: scale not given: the % may be the effect or the level left; details: recombinant human MDR1 (P-gp) expressed in Pichia pastoris
[6] = target: T1, ATP-dependent translocase ABCB1; assay: Reversal of P-gp mediated multidrug resistance in human DU145-TxR cells overexpressing P-gp assessed as potentiation of paclitaxel-induced cytotoxicity by measuring fold reduction paclitaxel IC50 at 10 uM after 48 hrs by MTT assay relative to paclitaxel alone; type: cell-based; how it was run: as §2
[7] = target: T3, P-glycoprotein (ABCB1, mouse MDR3) ATPase (Mus musculus, UniProt P21447); assay: Stimulation of basal ATPase hydrolysis in recombinant mouse MDR3 expressed in Pichia pastoris measured after 30 mins in presence of NADH by coupled enzyme assay (reference value: 100 +/- 7 %); design: scale not given: the % may be the effect or the level left; details: recombinant mouse MDR3 (P-gp) expressed in Pichia pastoris, read-out: Activity
[8] = target: T1, ATP-dependent translocase ABCB1; assay: Reversal of P-gp mediated multidrug resistance in human DU145-TxR cells overexpressing P-gp assessed as potentiation of paclitaxel-induced cytotoxicity by measuring fold reduction paclitaxel IC50 at 10 uM after 48 hrs by MTT assay relative to parent compound; type: cell-based; how it was run: as §2
[9] = target: T3, P-glycoprotein (ABCB1, mouse MDR3) ATPase; assay: Inhibition of verampil-stimulated ATPase hydrolysis in recombinant mouse MDR3 expressed in Pichia pastoris measured after 30 mins in presence of NADH by coupled enzyme assay (reference value: 100 +/- 8 %); design: scale not given: the % may be the effect or the level left; details: recombinant mouse MDR3 (P-gp) expressed in Pichia pastoris
[10] = target: T1, ATP-dependent translocase ABCB1; assay: Inhibition of P-gp overexpressed in human DU145-TxR cells assessed as increase in cellular accumulation of calcein AM at 2 uM preincubated for 6 hrs followed by calcein AM addition by fluorescence imaging analysis; type: cell-based
How it was run: (§3)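 Confluent DU145TXR monolayers in phenol red-free RPMI 1640 given 2 μM inhibitor (DMSO vehicle) and 1 μg mL−1 calcein AM, either added together or after a 6 h inhibitor-only preincubation at 37 °C. Calcein fluorescence (ex 485 / em 535 nm) read over 60 min at 20 min intervals. Six replicates, at least two independent experiments.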

[11] = target: T1, ATP-dependent translocase ABCB1; assay: Reversal of P-gp mediated multidrug resistance in human DU145-TxR cells overexpressing P-gp assessed as potentiation of paclitaxel-induced cytotoxicity by measuring fold reduction paclitaxel IC50 at 3 uM after 48 hrs by MTT assay relative to paclitaxel alone; type: cell-based; how it was run: as §2
[12] = target: T1, ATP-dependent translocase ABCB1; assay: Reversal of P-gp mediated multidrug resistance in human DU145-TxR cells overexpressing P-gp assessed as potentiation of paclitaxel-induced cytotoxicity by measuring fold reduction paclitaxel IC50 at 7 uM after 48 hrs by MTT assay relative to parent compound; type: cell-based; how it was run: as §2
[13] = target: T1, ATP-dependent translocase ABCB1; assay: Reversal of P-gp mediated multidrug resistance in human DU145-TxR cells overexpressing P-gp assessed as potentiation of paclitaxel-induced cytotoxicity by measuring fold reduction paclitaxel IC50 at 5 uM after 48 hrs by MTT assay relative to paclitaxel alone; type: cell-based; how it was run: as §2
[14] = target: T1, ATP-dependent translocase ABCB1; assay: Reversal of P-gp mediated multidrug resistance in human DU145-TxR cells overexpressing P-gp assessed as potentiation of paclitaxel-induced cytotoxicity by measuring fold reduction paclitaxel IC50 at 3 uM after 48 hrs by MTT assay relative to parent compound; type: cell-based; how it was run: as §2
[15] = target: T1, ATP-dependent translocase ABCB1; assay: Reversal of P-gp mediated multidrug resistance in human DU145-TxR cells overexpressing P-gp assessed as potentiation of paclitaxel-induced cytotoxicity by measuring fold reduction paclitaxel IC50 at 5 uM after 48 hrs by MTT assay relative to parent compound; type: cell-based; how it was run: as §2
[16] = target: T1, ATP-dependent translocase ABCB1; assay: Inhibition of P-gp overexpressed in human DU145-TxR cells assessed as increase in cellular accumulation of calcein AM at 2 uM pretreated followed by calcein AM addition by fluorescence imaging analysis; type: cell-based; how it was run: as §3
[17] = target: P-glycoprotein 1 Abcb1a (Mus musculus); assay: Inhibition of spin-labelled adenine nucleotide interaction with mouse MDR3 P-gp expressed in Escherichia coli BL21 (DE3) assessed as apparent dissociation constant by ESR analysis (reference value: 36.5 +/- 3.6 uM)
[18] = target: T3, P-glycoprotein (ABCB1, mouse MDR3) ATPase; assay: Basal ATPase hydrolysis in recombinant mouse MDR3 expressed in Pichia pastoris measured after 30 mins in presence of NADH by coupled enzyme assay (reference value: 100 +/- 7 %); design: scale not given: the % may be the effect or the level left; details: recombinant mouse MDR3 (P-gp) expressed in Pichia pastoris
[19] = target: T3, P-glycoprotein (ABCB1, mouse MDR3) ATPase; assay: Stimulation of verampil-mediated ATPase hydrolysis in recombinant mouse MDR3 expressed in Pichia pastoris measured after 30 mins in presence of NADH by coupled enzyme assay (reference value: 100 +/- 8 %); design: scale not given: the % may be the effect or the level left; details: recombinant mouse MDR3 (P-gp) expressed in Pichia pastoris, read-out: Activity
[20] = target: T1, ATP-dependent translocase ABCB1; assay: Inhibition of P-gp overexpressed in human DU145-TxR cells assessed as increase in intracellular compound accumulation after 2.5 hrs in presence of tariquidar by LC-MS/MS analysis; type: cell-based; how it was run: as §1
[21] = target: T3, P-glycoprotein (ABCB1, mouse MDR3) ATPase; assay: Effect on verampil-mediated ATPase hydrolysis of recombinant mouse MDR3 expressed in Pichia pastoris measured after 30 mins in presence of NADH by coupled enzyme assay (reference value: 100 +/- 8 %); design: scale not given: the % may be the effect or the level left; details: recombinant mouse MDR3 (P-gp) expressed in Pichia pastoris, read-out: Activity
[22] = target: T2, P-glycoprotein (ABCB1, MDR1) ATPase; assay: Effect on basal ATPase hydrolysis of recombinant human MDR1 expressed in Pichia pastoris measured after 30 mins in presence of NADH by coupled enzyme assay (reference value: 100 +/- 5 %); design: scale not given: the % may be the effect or the level left; details: recombinant human MDR1 (P-gp) expressed in Pichia pastoris, read-out: Activity
[23] = target: T1, ATP-dependent translocase ABCB1; assay: Inhibition of P-gp overexpressed in human DU145-TxR cells assessed as decrease in intracellular compound accumulation after 2.5 hrs in absence of tariquidar by LC-MS/MS analysis; type: cell-based; how it was run: as §1

T1 sequence (P08183 whole entry): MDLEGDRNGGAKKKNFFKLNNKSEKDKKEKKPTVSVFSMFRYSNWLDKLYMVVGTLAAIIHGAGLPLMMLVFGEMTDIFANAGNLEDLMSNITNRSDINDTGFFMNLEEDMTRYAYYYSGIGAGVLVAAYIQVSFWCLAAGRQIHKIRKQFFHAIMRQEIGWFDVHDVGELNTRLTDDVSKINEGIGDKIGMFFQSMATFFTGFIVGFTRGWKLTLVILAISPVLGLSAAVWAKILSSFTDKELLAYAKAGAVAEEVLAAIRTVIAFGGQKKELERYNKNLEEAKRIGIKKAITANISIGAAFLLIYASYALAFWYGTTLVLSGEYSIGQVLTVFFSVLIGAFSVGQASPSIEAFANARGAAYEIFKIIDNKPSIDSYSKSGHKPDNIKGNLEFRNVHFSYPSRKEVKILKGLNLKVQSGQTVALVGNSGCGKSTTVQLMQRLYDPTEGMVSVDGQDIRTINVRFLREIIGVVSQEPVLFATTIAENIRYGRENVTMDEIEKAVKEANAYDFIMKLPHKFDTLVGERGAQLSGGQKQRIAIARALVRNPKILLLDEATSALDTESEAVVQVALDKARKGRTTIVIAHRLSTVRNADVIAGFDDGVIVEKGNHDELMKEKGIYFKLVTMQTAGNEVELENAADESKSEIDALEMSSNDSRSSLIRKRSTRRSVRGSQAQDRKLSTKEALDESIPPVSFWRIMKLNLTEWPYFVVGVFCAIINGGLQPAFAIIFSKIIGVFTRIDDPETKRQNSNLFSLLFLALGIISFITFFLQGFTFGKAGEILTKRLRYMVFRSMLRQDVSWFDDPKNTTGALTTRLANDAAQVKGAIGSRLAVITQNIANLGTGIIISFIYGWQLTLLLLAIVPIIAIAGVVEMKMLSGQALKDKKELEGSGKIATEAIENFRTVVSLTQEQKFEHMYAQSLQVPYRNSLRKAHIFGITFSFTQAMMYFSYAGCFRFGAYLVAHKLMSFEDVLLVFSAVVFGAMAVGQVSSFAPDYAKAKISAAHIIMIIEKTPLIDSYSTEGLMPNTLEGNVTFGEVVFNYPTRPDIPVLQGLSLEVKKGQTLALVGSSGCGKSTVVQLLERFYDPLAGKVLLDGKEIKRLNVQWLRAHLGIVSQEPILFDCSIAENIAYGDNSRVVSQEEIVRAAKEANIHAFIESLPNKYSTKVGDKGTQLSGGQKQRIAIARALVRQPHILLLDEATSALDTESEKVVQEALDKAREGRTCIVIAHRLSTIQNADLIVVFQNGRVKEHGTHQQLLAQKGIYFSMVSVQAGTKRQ
T2 sequence (P08183 whole entry): as above
T3 sequence (P21447 whole entry): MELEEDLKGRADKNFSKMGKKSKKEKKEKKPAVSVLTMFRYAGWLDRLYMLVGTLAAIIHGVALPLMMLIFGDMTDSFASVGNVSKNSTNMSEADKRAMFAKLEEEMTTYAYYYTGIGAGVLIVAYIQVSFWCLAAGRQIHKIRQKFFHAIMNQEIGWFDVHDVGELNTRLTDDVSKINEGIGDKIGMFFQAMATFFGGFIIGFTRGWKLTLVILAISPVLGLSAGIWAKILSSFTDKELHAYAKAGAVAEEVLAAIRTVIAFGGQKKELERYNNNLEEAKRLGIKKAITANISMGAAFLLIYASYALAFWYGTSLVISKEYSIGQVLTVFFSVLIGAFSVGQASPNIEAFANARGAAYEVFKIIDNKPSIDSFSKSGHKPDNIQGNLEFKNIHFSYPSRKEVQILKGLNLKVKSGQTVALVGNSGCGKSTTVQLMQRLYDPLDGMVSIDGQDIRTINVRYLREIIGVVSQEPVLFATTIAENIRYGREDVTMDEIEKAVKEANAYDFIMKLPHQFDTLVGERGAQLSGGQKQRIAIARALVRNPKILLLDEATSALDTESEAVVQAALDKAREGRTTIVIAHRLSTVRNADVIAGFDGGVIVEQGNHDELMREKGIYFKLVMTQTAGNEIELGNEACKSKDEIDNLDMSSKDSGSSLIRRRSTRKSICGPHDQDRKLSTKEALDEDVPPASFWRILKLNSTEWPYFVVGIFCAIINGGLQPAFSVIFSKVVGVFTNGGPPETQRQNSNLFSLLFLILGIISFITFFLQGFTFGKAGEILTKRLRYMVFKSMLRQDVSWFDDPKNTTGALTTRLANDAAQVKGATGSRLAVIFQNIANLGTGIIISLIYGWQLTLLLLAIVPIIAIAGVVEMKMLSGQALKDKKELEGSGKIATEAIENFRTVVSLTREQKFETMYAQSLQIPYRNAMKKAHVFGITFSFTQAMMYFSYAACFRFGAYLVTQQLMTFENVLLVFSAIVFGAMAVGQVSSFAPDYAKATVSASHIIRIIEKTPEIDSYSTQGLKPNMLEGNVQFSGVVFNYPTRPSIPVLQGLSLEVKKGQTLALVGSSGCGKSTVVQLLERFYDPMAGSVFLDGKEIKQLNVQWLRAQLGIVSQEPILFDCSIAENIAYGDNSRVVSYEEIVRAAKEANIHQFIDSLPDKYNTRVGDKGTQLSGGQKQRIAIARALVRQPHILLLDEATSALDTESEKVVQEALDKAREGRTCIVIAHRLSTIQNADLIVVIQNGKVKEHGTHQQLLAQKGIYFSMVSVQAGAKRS

Row | Structure (SMILES) | Ratio [1] | Activity [2] | Activity at 0.5 h [3] [%] | fold change (FC) [4] | Activity at 0.5 h [5] [%] | fold change (FC) [6] | Activity at 0.5 h [7] [%] | fold change (FC) [8] | Activity at 0.5 h [9] [%] | inhibition (INH) [10] | fold change (FC) [11] | fold change (FC) [12] | fold change (FC) [13] | fold change (FC) [14] | fold change (FC) [15] | inhibition (INH) [16] | pKd [17] | Activity at 0.5 h [18] [%] | Activity at 0.5 h [19] [%] | inhibition (INH) [20] | further results
1 | Cc1cc(C)c(-c2cc(NC(=O)CSc3cccc(NC(=O)c4cncc(Br)c4)c3)n(-c3ccccc3)n2)cc1C | 1.1 | 1.7 | 27 | 236 | 72 | 353 | 150 | 3.5 | 62 | Active | 38 | 6.6 | 106 | 11 | 9.7 | Active | 4.64 | – | – | – | –
2 | Cc1cc(C)c(-c2cc(NC(=O)CSCC(=O)Nc3ccc4ccccc4c3)n(-c3ccccc3)n2)cc1C | 0.9 | 1.6 | 40 | 303 | 70 | 1060 | – | 11 | – | Active | 14 | 8.4 | 46 | 4.1 | 4.2 | Active | 4.65 | 70 | 141 | – | –
3 | Cc1cc(C)c(-c2cc(NC(=O)CSCC(=O)Nc3ccc4ncsc4c3)n(-c3ccccc3)n2)cc1C | 1.2 | 1.9 | 59 | 731 | – | 2118 | 355 | 27 | – | Active | 12 | 20 | 372 | 3.7 | 34 | Active | 4.59 | – | – | Active | Activity at 0.5 h [21]: 123%; Activity at 0.5 h [22]: 84%
4 | Cc1cc(C)c(-c2cc(NC(=O)CSCC(=O)NC34CC5CC(CC(C5)C3)C4)n(-c3ccccc3)n2)cc1C | 1 | 1.3 | 63 | 101 | 74 | 163 | – | 1.6 | 41 | Active | 9.2 | 2.8 | 19 | 2.7 | 1.8 | Not Active | 4.64 | 78 | – | Not Active | inhibition (INH) [23]: Not Active
5 | Cc1cc(C)c(-c2cc(NC(=O)CSCC(=O)NC(c3ccccc3)c3ccccc3)n(-c3ccccc3)n2)cc1C | 1.2 | 1.6 | 54 | 133 | 76 | 193 | 148 | 1.9 | – | Active | 13 | 3.7 | 38 | 3.9 | 3.5 | Not Active | 4.67 | – | 116 | Not Active | inhibition (INH) [23]: Not Active
